# Test results from publication PMC4428392 (Anti-Cancer Agents in Medicinal Chemistry, 2014).
# Where “and” joins values, the source holds several entries; their conditions need not be identical. Identical values can stand only once. Like-named read-outs stand apart in the source and are kept apart here.
# Key:
# Type in all cases: cell-based, Human
# [1] = tested on: caspase 3/7 in HCT-116 cells; assay: Caspase 3/7 activity; details: 30 µM, 24 h
# In short: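 HCT-116 cells were exposed to test compound at 30 µM for 24 h in normoxia or hypoxia. Cells were harvested, washed in PBS, centrifuged (350 g, 5 min) and stained with a FAM-FLICA caspase-3/7 inhibitor kit. Active caspase 3/7 was measured by flow cytometry. Data are mean ± SEM, n=3, compared with solvent control by one-way ANOVA with Tukey post hoc test.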
# NCI-H460 = assay: MTT cytotoxicity assay in normoxia and hypoxia, NCI-H460; details: for IC50: Homo sapiens
# In short: (§1)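 MCF-7 and HCT-116 were grown in DMEM; NCI-H460 in RPMI 1640 plus 10 mM HEPES; all media had 10% FBS, pyruvate and 1.5 g/L bicarbonate. Cells were seeded at 20000/well and grown 24 h at 20% O2, 5% CO2, 37 °C. Serial compound concentrations were then given for 24 h in normoxia, or for 6 h hypoxia (3% O2) followed by 18 h normoxia. MTT was read at 545 nm. IC50 came from linear regression of % inhibition versus log concentration, and HCR = IC50 normoxia/IC50 hypoxia.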
# HCT-116 cells [2] = assay: Cell cycle assay by flow cytometry; details: 24 h
# [3] = tested on: co-cultured HUVECs and fibroblasts; assay: In vitro tube formation test; details: 2 μM, 11 days
# In short: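 HUVECs were co-cultured with fibroblasts for 11 days in basal medium, solvent-control medium (0.2% DMSO), or solvent medium with test compound at 2 or 20 μM. Medium ± compound was renewed every 3 days, and suramin served as the kit positive control. HUVECs were stained with anti-CD31, and tube area, length, joints and paths were measured by image analyzer over 5 fields. Quadruplicate wells; mean ± SEM, n=4.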
# [4] = tested on: cleaved PARP in HCT-116 cells; assay: Level of cleaved PARP by flow cytometry; details: HCT-116, hypoxia, 30 µM, 24 h
# γ-H2AX in HCT-116 cells = assay: Level of γ-H2AX by flow cytometry; details: 30 µM, 24 h
# MCF-7 = assay: MTT cytotoxicity assay in normoxia and hypoxia, MCF-7
# In short: as §1
# HCT-116 = assay: MTT cytotoxicity assay in normoxia and hypoxia, HCT-116; details: for IC50: Homo sapiens
# In short: as §1
# [5] = tested on: γ-H2AX and cleaved PARP in HCT-116 cells; assay: Dual-parameter γ-H2AX and cleaved PARP flow cytometry; details: 30 µM, 24 h
# HCT-116 cells [6] = assay: ROS analysis by flow cytometry
# In short: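 HCT-116 cells were treated with test compound at 15 or 30 µM in normoxia or hypoxia (24 h per methods; legend states 18 h). They were stained with CM-H2DCFDA for 45 min, collected, and analysed on a FACSCalibur flow cytometer. Fluorescence was normalised to solvent control; mean ± SEM, n=3.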
smiles,measurement,setting,value
"[O-][n+]1nc(NCCNc2n[n+]([O-])c3ccccc3[n+]2[O-])nc2ccccc21 [Compound 9a, 3-(2-(1-Oxido-1,2,4-benzotriazin-3-yl)aminoethylamino)-1,2,4-benzotriazine-1,4-dioxide]",level of active caspase 3/7,"[1]; HCT-116, hypoxia, solvent control 7%",~55%
same,effect on level of active caspase 3/7,"[1]; HCT-116, normoxia",no apparent effect
same,IC50,"NCI-H460; NCI-H460, 24 h, read-out: Cytotoxicity (IC50) NCI-H460 N",43.7 ± 12.5 µM
same,IC50,"NCI-H460; NCI-H460, read-out: Cytotoxicity (IC50) NCI-H460 H",17.5 ± 4.3 µM
same,HCR = IC50 (aerobic)/IC50 (hypoxia),NCI-H460; NCI-H460,2.5
same,G1 (%),"HCT-116 cells [2]; HCT-116, hypoxia, 15 µM",26.2±3.7%
same,G2/M (%),"HCT-116 cells [2]; HCT-116, hypoxia, 15 µM",31.4% and 31.4±3.2%
same,S (%),"HCT-116 cells [2]; HCT-116, hypoxia, 15 µM",27.3±4.4%
same,Sub-G1 (%),"HCT-116 cells [2]; HCT-116, hypoxia, 15 µM",13.1% and 13.1±1.7%
same,G1 (%),"HCT-116 cells [2]; HCT-116, hypoxia, 30 µM",33.3±2.4%
same,G2/M (%),"HCT-116 cells [2]; HCT-116, hypoxia, 30 µM",16.7% and 16.7±2.5%
same,S (%),"HCT-116 cells [2]; HCT-116, hypoxia, 30 µM",25.8±3.8%
same,Sub-G1 (%),"HCT-116 cells [2]; HCT-116, hypoxia, 30 µM",24.3% and 24.3±2.8%
same,G1 (%),"HCT-116 cells [2]; HCT-116, normoxia, 15 µM",30.9±2.3%
same,G2/M (%),"HCT-116 cells [2]; HCT-116, normoxia, 15 µM",51.0% and 51.0±4.2%
same,S (%),"HCT-116 cells [2]; HCT-116, normoxia, 15 µM",15.0±5.5%
same,Sub-G1 (%),"HCT-116 cells [2]; HCT-116, normoxia, 15 µM",2.7±0.7%
same,G1 (%),"HCT-116 cells [2]; HCT-116, normoxia, 30 µM",24.3±4.1%
same,G2/M (%),"HCT-116 cells [2]; HCT-116, normoxia, 30 µM",58.3% and 58.3±2.8%
same,S (%),"HCT-116 cells [2]; HCT-116, normoxia, 30 µM",12.9±5.2%
same,Sub-G1 (%),"HCT-116 cells [2]; HCT-116, normoxia, 30 µM",3.8% and 3.8±1.7%
same,"reduction of areas, lengths, paths and joints of tube formation",[3],70-80%
same,cleaved PARP,[4],~45%
same,expression of γ-H2AX,"γ-H2AX in HCT-116 cells; HCT-116, hypoxia, solvent control 4%",around 30%
same,effect on expression of γ-H2AX,"γ-H2AX in HCT-116 cells; HCT-116, normoxia",no significant effect
same,HCR = IC50 (aerobic)/IC50 (hypoxia),MCF-7,> 6.0
same,HCR = hypoxic cytotoxicity ratio IC50 (aerobic)/IC50 (hypoxic),HCT-116; HCT-116,3.7
same,IC50,"HCT-116; HCT-116, 24 h, read-out: Cytotoxicity (IC50) HCT-116 N",66.3 ± 16.5 µM
same,IC50,"HCT-116; HCT-116, read-out: Cytotoxicity (IC50) HCT-116 H",18.1 ± 2.6 µM
same,cells expressing both γ-H2AX and cleaved PARP (upper right quadrant),"[5]; HCT-116, hypoxia",approximately 11%
same,cells expressing both γ-H2AX and cleaved PARP (upper right quadrant),"[5]; HCT-116, normoxia",0.1%
same,increase of ROS relative to control medium,"HCT-116 cells [6]; HCT-116, hypoxia, 15 µM",46 fold
same,increase of ROS relative to control medium,"HCT-116 cells [6]; HCT-116, hypoxia, 30 µM",60 fold
same,increase of ROS relative to control medium,"HCT-116 cells [6]; HCT-116, normoxia, 15 µM",3.4 fold
same,increase of ROS relative to control medium,"HCT-116 cells [6]; HCT-116, normoxia, 30 µM",5.8 fold
